Blank lines part the entries; values can stand above or below the compound they belong to.
Legend:
Type in all cases: biochemical
human TPST-2 [1] = biological target: T1, human TPST-2 (Homo sapiens, UniProt O60704); test: LC-MS initial-velocity kinetics, Reaction 2: sulfation of sY15CCR8
T1 sequence (O60704 25-377 limits assumed): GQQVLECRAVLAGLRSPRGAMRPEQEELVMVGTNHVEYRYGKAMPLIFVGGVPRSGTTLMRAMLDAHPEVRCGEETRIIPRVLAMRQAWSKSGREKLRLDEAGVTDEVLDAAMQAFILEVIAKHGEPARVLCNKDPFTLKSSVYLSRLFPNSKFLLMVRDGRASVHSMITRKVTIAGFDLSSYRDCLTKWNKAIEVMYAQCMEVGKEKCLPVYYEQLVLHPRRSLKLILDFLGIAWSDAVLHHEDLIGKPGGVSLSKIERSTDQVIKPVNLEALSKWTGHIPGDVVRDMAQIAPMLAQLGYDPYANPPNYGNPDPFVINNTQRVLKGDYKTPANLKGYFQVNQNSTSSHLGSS
Summary of the method: (§1)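 Enzyme was soluble HPC4-epitope-tagged human TPST-2 (transferrin signal peptide), affinity-purified from stably transfected CHO-K1 cells. PAPS and peptide were varied as a matrix in 20 mM MOPS pH 7.5, 100 mM NaCl, 10% glycerol at 30 °C. Reactions started with 250–750 nM enzyme, ran 6–20 min, and were quenched with methanol (0.5 µM final internal standard). Product was read by RP-LC negative-ESI SIM against a calibration curve. Data were fit to the ping-pong equation; kcat/Km came from fitted constants.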

human TPST-2 [2] = biological target: T1, human TPST-2; test: LC-MS initial-velocity kinetics, Reaction 1: sulfation of nonCCR8
Summary of the method: as §1

human TPST-2 [3] = biological target: T1, human TPST-2; test: Product inhibition by PAP, Reaction 2; conditions: pH 7.5, 30°C
human TPST-2 [4] = biological target: T1, human TPST-2; test: Product inhibition by PAP, Reaction 1
Summary of the method: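 Initial rates of nonCCR8 sulfation by HPC4-purified soluble human TPST-2 were measured at fixed PAP levels. Buffer was 20 mM MOPS pH 7.5, 100 mM NaCl, 10% glycerol, 30 °C. Reactions were quenched with methanol containing internal standard, and product was quantified by LC-ESI-MS SIM. Data were fit by nonlinear regression to competitive or noncompetitive inhibition equations. Two or three independent experiments.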

human TPST-2 [5] = biological target: T1, human TPST-2; test: 35S-sulfation of factor IX by TPST-2; conditions: with (lane 1) or without (lane 2) TPST-2; 6 h at 37°C, pH 6.9; autoradiography

Compound: Nc1ncnc2c1ncn2[C@@H]1O[C@H](COP(=O)(O)OS(=O)(=O)O)[C@@H](OP(=O)(O)O)[C@H]1O [PAPS, 3′-phosphoadenosine 5′-phosphosulfate, reference compound]
specificity constant kcat/Km of PAPS (human TPST-2 [1]; Reaction 2, for PAPS, calculated from Table 1 values): 280 M⁻¹ s⁻¹
substrate preference by specificity constants, Reaction 1 (human TPST-2 [2]; PAPS compared with nonCCR8): preferred substrate over nonCCR8
specificity constant kcat/Km for PAPS (human TPST-2 [2]; Reaction 1, for PAPS, calculated from Table 1 values): 590 M⁻¹ s⁻¹

Compound: VTDsYYYPDI [sY15CCR8]
specificity constant kcat/Km of sY15CCR8 (human TPST-2 [1]; Reaction 2, for sY15CCR8, calculated from Table 1 values): 430 M⁻¹ s⁻¹
estimated Vmax (human TPST-2 [1]; Reaction 2, from intercept replots, pH 7.5, 30°C): 1.7 mU/mg protein
substrate preference by specificity constants, Reaction 2 (human TPST-2 [1]; sY15CCR8 compared with PAPS): preferred than PAPS
substrate suitability by kcat/Km (human TPST-2 [1]; sY15CCR8 compared with nonCCR8): more suitable substrate than nonCCR8

Compound: factor IX: recombinant human factor IX, BeneFIX, Wyeth Pharmaceuticals Inc.
35S-sulfuryl group transfer to factor IX (human TPST-2 [5]): occurred only in the presence TPST-2

Second part, led by results:

PAP inhibition mode with respect to PAPS (human TPST-2 [3]; PAPS varied 5-25 µM, sY15CCR8 25 µM): competitively
PAP inhibition mode with respect to sY15CCR8 (human TPST-2 [3]; sY15CCR8 varied 5-25 µM, PAPS 25 µM): noncompetitively
KI', product inhibition constant for PAP versus nonCCR8 (human TPST-2 [4]; Reaction 1, pH 7.5, 30°C, mean of two or three independent experiments): 1200 nM
Compound: Nc1ncnc2c1ncn2[C@@H]1O[C@H](COP(=O)(O)O)[C@@H](OP(=O)(O)O)[C@H]1O [PAP]
PAP inhibition patterns, Reaction 1, compared with Reaction 2 (human TPST-2 [4]; Reaction 1, with respect to PAPS and nonsulfated CCR8, data not shown): The same PAP inhibition patterns were observed with respect to PAPS and nonsulfated CCR8 substrates

specificity constant kcat/Km (human TPST-2 [2]; Reaction 1, for nonCCR8, calculated from Table 1 values): 270 M⁻¹ s⁻¹
estimated Vmax (human TPST-2 [2]; Reaction 1, calculated from intercept replots, pH 7.5, 30°C): 6.7 mU/mg protein
Km of nonsulfated CCR8 peptide relative to monosulfated peptide (human TPST-2 [2]; ratio to Km of sY15CCR8): at least five
Compound: VTDYYYPDI [nonCCR8]

— PMC3088362 (Journal of the American Society for Mass Spectrometry, 2010)
